From ChEMBL document CHEMBL4422635, “Structure-Based Discovery of a Subtype-Selective Inhibitor Targeting a Transient Receptor Potential Vanilloid Channel” (J Med Chem, 2019) come the findings set out here.

Residue numbers refer to the chain shown, from its start. Calls of active or inactive are those of the source. No cut-off for these calls is given here.

Experiment [1] deals with T1, Transient receptor potential cation channel subfamily V member 2 (Mus musculus), Q9WTR1 [F467S].
T1 sequence (whole entry): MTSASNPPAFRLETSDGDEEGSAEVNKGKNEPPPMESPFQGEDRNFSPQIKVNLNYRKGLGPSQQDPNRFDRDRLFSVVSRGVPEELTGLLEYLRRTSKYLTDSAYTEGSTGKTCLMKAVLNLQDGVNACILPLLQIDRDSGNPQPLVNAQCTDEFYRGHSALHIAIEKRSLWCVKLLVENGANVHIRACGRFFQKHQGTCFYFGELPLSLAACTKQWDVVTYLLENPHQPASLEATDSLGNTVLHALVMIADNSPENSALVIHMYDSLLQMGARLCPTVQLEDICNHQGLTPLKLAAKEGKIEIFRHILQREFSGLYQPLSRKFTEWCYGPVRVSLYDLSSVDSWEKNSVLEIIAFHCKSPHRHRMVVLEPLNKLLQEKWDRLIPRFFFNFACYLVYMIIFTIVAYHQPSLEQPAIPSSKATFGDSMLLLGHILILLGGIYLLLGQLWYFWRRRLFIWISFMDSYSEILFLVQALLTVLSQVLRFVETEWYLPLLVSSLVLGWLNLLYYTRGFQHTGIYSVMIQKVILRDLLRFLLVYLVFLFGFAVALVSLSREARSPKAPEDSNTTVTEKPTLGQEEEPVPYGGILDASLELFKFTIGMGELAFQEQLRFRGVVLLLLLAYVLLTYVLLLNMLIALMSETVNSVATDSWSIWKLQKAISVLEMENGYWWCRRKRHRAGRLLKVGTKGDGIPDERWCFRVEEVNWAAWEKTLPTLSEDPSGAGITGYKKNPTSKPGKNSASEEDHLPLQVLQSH
Put plainly: Antagonist activity at mouse TRPV2 F467S mutant expressed in HEK293T cells assessed as inhibition of 2-APB evoked currents at -60 mV holding potential by whole-cell patch clamp assay. The format is cell-based. In a few lines: (§1)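 Whole-cell voltage clamp of transiently transfected HEK293T cells co-expressing GFP, recorded 36-96 h post-transfection. Hold -60 mV; pipettes 3-7 MΩ. Bath 165 mM NaCl, 10 mM HEPES pH 7.3; pipette 140 mM KCl, 10 mM HEPES pH 7.3. Room temperature (~25 °C). IC50 from Hill fits of I/I0, the current ratio after vs before inhibitor; mean ± SEM.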
In general terms: The patch-clamp technique gives a direct electrical read-out from membranes.

Experiment [2] has as its system T2, Transient receptor potential cation channel subfamily V member 2 (Mus musculus), Q9WTR1 [Q525E].
T2 sequence (whole entry): T1 sequence (whole entry) with S467F, Q525E
Put plainly: Antagonist activity at mouse TRPV2 Q525E mutant expressed in HEK293T cells assessed as inhibition of 2-APB evoked currents at -60 mV holding potential by whole-cell patch clamp assay. The format is cell-based. The method in brief: as §1

The subject of experiment [3] is T3, Transient receptor potential cation channel subfamily V member 2 (Mus musculus), Q9WTR1 [Q525A].
T3 sequence (whole entry): T1 sequence (whole entry) with S467F, Q525A
The experiment in a line: Antagonist activity at mouse TRPV2 Q525A mutant expressed in HEK293T cells assessed as inhibition of 2-APB evoked currents at -60 mV holding potential by whole-cell patch clamp assay. In kind it is cell-based. The method in brief: as §1

A further experiment has as its system Mus musculus. Put plainly: Antagonist activity at mouse TRPV2/LPAR1 expressed in LPA-stimulated HEK293T cells assessed as inhibition of 2-APB evoked currents at 10 uM dosed 3 mins after LPA stimulation by whole-cell patch clamp assay. The method in brief:
as §1

A further experiment is filed under the species Homo sapiens. Put plainly: Inhibition of LPA-induced TRPV2/LPAR1 mediated cell migration in human PC3M cells at 20 uM after 24 hrs by transwell migration assay. In kind it is cell-based.

For `CCCN(C)c1cc(C(F)(F)F)nc(SCCC(=O)NCc2ccco2)n1`, the inhibition result in experiment [1], in experiment [2] and in experiment [3] was “inactive” throughout. The inhibition result in the experiment with Mus musculus and in the experiment listed under Homo sapiens was “Active” throughout.
